Screening results deposited in PubChem BioAssay by several laboratories.
HSP90 inh – inhibitors of HSP90 luciferase refolding in rabbit reticulocyte lysate; luciferase refolding luminescence, 3 h; inhibition, % at 5.6 µM; hit rate 0.91% among 290,000;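 active = inhibition above the screen-wide mean plus 3 SD, computed separately per campaign, cut at about 16% in these data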;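 note: 0% = DMSO wells and 100% = 60 µM geldanamycin wells; inhibitors lower the luminescence because luciferase stays unfolded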
HKDC1 inhibitor – inhibitors of human hexokinase HKDC1; Q2TB90; recombinant HKDC1, G6PDH/diaphorase resazurin coupled fluorescence; inhibition, % at 20 µM; hit rate 0.16% among 340,000; AID 493160;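 active = inhibition above about 35% when tested at 20 µM, limit read from the data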;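 note: plate controls were DMSO wells with enzyme for no effect and DMSO wells lacking enzyme for full effect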
Target sequence (Q2TB90 whole entry, looked up): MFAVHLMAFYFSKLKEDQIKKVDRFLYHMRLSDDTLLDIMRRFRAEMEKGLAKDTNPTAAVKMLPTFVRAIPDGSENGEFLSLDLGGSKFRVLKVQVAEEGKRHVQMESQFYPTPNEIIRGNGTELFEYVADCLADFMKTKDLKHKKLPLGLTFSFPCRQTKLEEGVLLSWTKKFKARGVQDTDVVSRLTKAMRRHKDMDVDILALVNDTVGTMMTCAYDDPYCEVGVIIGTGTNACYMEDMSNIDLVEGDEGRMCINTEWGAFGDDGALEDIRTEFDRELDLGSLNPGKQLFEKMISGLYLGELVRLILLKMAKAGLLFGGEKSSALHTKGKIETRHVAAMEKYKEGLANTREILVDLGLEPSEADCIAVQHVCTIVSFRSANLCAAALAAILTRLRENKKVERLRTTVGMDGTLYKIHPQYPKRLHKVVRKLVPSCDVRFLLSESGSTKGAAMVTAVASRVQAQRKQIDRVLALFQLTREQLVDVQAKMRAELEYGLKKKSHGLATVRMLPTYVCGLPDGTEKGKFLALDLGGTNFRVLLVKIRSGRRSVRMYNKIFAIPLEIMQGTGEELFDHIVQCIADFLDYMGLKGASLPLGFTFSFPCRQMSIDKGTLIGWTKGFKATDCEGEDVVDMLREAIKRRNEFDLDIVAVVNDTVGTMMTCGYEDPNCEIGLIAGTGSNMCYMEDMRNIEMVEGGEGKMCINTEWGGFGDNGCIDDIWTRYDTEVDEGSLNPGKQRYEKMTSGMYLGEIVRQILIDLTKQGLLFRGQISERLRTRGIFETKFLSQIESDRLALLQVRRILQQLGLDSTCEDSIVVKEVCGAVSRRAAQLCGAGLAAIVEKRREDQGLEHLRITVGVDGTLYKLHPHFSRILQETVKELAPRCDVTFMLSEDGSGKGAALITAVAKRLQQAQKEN
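Assay system – recombinant HKDC1 (HK5) hexokinase enzyme, produced in-house · Input – HKDC1 at 5 µg/mL · Reagent – glucose plus 1 mM ATP as hexokinase substrates · Timing – 90 min reaction incubation at room temperature, dark · Measured by – G6PDH/diaphorase-coupled fluorescence, 1 mM NADP, 100 µM resazurin, 525/613 nm · Benchmarks – DMSO-enzyme wells negative, buffer-substituted wells positive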
HSF-1 act – increases HSF-1 driven luciferase reporter signal | NIH3T3-HGL HSF-1 luciferase reporter, MG132, 8 h; 100% = twice DMSO control signal | activation, % at 9 µM | hit rate 1.7% among 300,000;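 active = mean replicate activation of at least 50% with a set share of replicates each reaching 50%; inconclusive = only one of those two conditions met; inactive = mean below 50% and too few replicates reaching it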;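 note: 0% = median of the neutral control wells and 100% = twice that signal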
HSF1 inhib – HSF1 inhibition. NIH3T3-HGL HSE-luciferase, MG132-induced, luminescence 8 h; active compounds read low. activity change, negative = inhibition, % at 7.5 µM (by protocol). hit rate 0.77% among 300,000;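 active = more than half of replicate wells show activity change below -50%, luminescence cut by over half; inconclusive = some wells, but at most half, below -50%; inactive = no replicate well below -50%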;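 note: luciferase reports HSF-1 transcriptional activity via heat shock element; 0% = median of DMSO wells and -100% = zero luminescence signal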
Hsp70 activator – transcriptional activators of Hsp70. activation, % at 10 µM. hit rate 0.04% among 200,000. HeLa Hsp70 promoter luciferase reporter, luminescence; scaled: vehicle 0, proteasome-inhibitor control 100%. AID 1203;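 active = activation above the mean across all tested compounds plus 3 SD, cutoff set per campaign, cut at about 5.5% in these data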;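 note: 100% = MG132 at 30 µM as the positive control and 0% = DMSO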
Tb hexokinase – blocks Trypanosoma brucei hexokinase 1 activity; recombinant TbHK1, G6PDH-coupled NADH A340; inhibition, % at 10 µM; hit rate 0.11% among 220,000;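 active = inhibition of 50% or more in the single-dose primary screen; inactive = inhibition below 50%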
* = called active by the depositor; i = inactive; ? = inconclusive; . = no result shown. An excerpt weighted towards active compounds, which were near 3.1% of everything screened.

SMILES	HSP90 inh	HKDC1 inhibitor	HSF-1 act	HSF1 inhib	Hsp70 activator	Tb hexokinase
COc1cc(NC(=O)c2ccccc2)c(C)cc1NC(=O)CC(CC(=O)O)c1ccccc1 (centres undefined)	1.0	-0.1	-1.0	0.2	.	.
O=C(CNC(=O)C1CCCCC1)NC1=NCCS1	-1.4	-9.8	-90.3	-88.3*	-0.4	-1.1
CCc1ccc(NC(=O)CN(c2ccccc2)S(=O)(=O)N(C)C)cc1	0.4	1.9	60.4*	12.7	-0.1	-5.1
OCC1CCCN(C(=S)Nc2ccc(Nc3ccccc3)cc2)C1 (centres undefined)	-0.1	-6.9	74.2*	33.6	0.5	1.4
O=C(CCNS(=O)(=O)c1ccc2nsnc2c1)N1CCN(c2ccncc2)CC1	.	1.9	.	.	.	.
C[C@H](CO)N1C[C@H](C)[C@@H](CN(C)Cc2ccncc2)Oc2ccc(NC(=O)CCCCCC(=O)Nc3ccccc3N)cc2C1=O	.	-0.2	.	.	.	.
O=C(CN1CCN(c2ccc(O)cc2)CC1)Nc1cc(S(=O)(=O)N2CCCC2)ccc1Cl	-2.5	11.6	-65.6	-56.4*	0.1	-7.6
CN1CCN(c2ccc(Nc3ccnc4cc(Cl)ccc34)cc2)CC1	0.1	3.5	52.0*	21.6	.	.
c1ccc(Cc2cc(-c3ccccc3)on2)cc1	-0.4	7.0	70.7*	23.5	-0.1	3.9
Nc1nc(Nc2ccccc2)sc1C(=O)c1ccccc1	2.1	3.3	62.1*	25.2	.	-19.3
O=C(COC(=O)C1CCN(S(=O)(=O)c2cccc3cccnc23)CC1)c1ccc([N+](=O)[O-])cc1	1.9	-0.8	107.2*	60.9	-0.2	1.9
COc1ccc(Cn2c(C3CC3)nc3ccc(NC(=O)C4CC4)cc3c2=O)cc1	-1.7	-0.5	70.1*	48.8	0.4	1.9
CCN(CC)CCN(C)Cc1nc(C(c2ccccc2)c2ccccc2)no1	-1.5	5.1	54.1*	15.5	.	.
Cc1cc(NC(=O)CSc2nc(-c3cccs3)nc3ccccc23)no1	.	2.9	.	.	.	.
COc1cccc(-c2nc(CS(=O)(=O)CC(=O)Nc3c(C)cccc3C)c(C)o2)c1	71.7*	-8.0	-15.0	0.2	0.1	5.2
CCCCCNc1nc(-c2ccccc2)cs1	5.3	.	55.3*	18.9	-0.2	-4.8
CC1CN(C(=O)CS(=O)(=O)Cc2ccccc2)CC(C)O1 (centres undefined)	-5.0	-0.8	59.9*	16.7	.	.
Cc1ccsc1/C=N/Nc1nc2ccccc2[nH]1	6.2	-8.2	802.9*	i	0.3	-26.5
CN(C)C(CN=C1NS(=O)(=O)c2ccccc21)c1ccco1 (centres undefined)	-2.3	-3.1	-1.2	5.2	-0.3	-1.3
COc1ccc(C(=O)Nc2ccnn2C2CCN(C(=O)c3cnsn3)CC2)cc1	-1.0	-3.2	19.9	3.3	.	.
COc1ccc(N2CCN(C(=O)c3c(-c4c(F)cccc4Cl)noc3C)CC2)cc1	-1.4	-4.1	-16.4	-4.0	.	.
O=C(Nc1nc2ccccc2n1Cc1ccc(Cl)cc1)c1ccco1	0.7	-8.4	29.2	9.5	-0.3	-5.9
CCN(CC)c1ccc(/C=N/NC(=O)OC(C)(C)C)cc1	-1.1	-0.5	60.0*	20.5	.	-71.0
Clc1ccc(SCc2cc(-c3ccccc3)on2)cc1	1.2	-0.4	21.9	10.5	-0.1	5.2
CCN(CCCNC(=O)CCc1nc(-c2ccc(OC)cc2)no1)c1cccc(C)c1	2.3	5.8	61.6*	39.1	0.6	-9.1
SMILES	HSP90 inh	HKDC1 inhibitor	HSF-1 act	HSF1 inhib	Hsp70 activator	Tb hexokinase
COc1ccc(/C=N/N2C(=O)CSC2=S)cc1	1.8	-8.5	-7.4	8.3	-0.4	-31.3
OCC1OC(Oc2cccc3ccccc23)C(O)C(O)C1O (centres undefined)	0.5	-1.0	23.0	-6.1	.	.
CC/C(=N\NS(=O)(=O)c1ccc(C)cc1)c1ccco1	-3.6	-3.3	-72.2	-64.3*	.	.
CC1(C(=O)Nc2cccc(-n3cnnn3)c2)Cc2ccccc2C(=O)O1 (centres undefined)	.	-2.4	-0.5	-0.5	.	.
O=c1cccccc1NCc1ccccc1	2.9	7.2	13.0	2.5	-0.3	-31.2
Cn1c(CNc2ccc(Br)cc2)nc2ccccc21	-4.2	-4.1	114.7*	79.7	.	.
Cc1ccc(O)c(-c2cc(-c3ccccc3C)[nH]n2)c1	-5.8	-2.9	161.7*	122.9	-0.2	15.2
COc1cccc(N2CC(NS(=O)(=O)c3ccc4ccccc4c3)CC2=O)c1 (centres undefined)	.	1.0	12.7	14.1	.	.
O=C(CN1CCN(S(=O)(=O)N2CCOCC2)CC1)Nc1cc(Cl)ccc1Cl	-2.4	-5.0	-7.5	-7.2	.	.
Cc1ccc(-c2cnc(-c3ccccc3C(=O)O)o2)cc1	2.4	-2.7	-8.9	3.8	.	.
O=C(Cc1ccsc1)NNC(=O)c1ccccc1O	.	-3.7	-4.2	3.9	.	.
O=S(=O)(Nc1ncccn1)c1ccc(NC(=S)Nc2ccc(Cl)cc2)cc1	1.5	-1.9	55.7*	20.2	.	-7.9
Cc1ccccc1OCC(=O)N/N=C1\CC(=O)CC(C)(C)C1	-0.1	2.3	8.7	0.8	.	.
Cc1c(-c2ccc(Br)cc2)nc2ccccn12	-3.8	-6.3	51.5*	26.1	-0.1	-10.3
CCCCC(=O)Oc1c(S(=O)(=O)c2ccccc2)c(C)nn1C(C)(C)C	-0.2	0.5	-9.2	-1.4	.	.
O=S(=O)(NCC(c1ccco1)N1CCCCC1)c1ccccc1C(F)(F)F (centres undefined)	.	-4.8	.	.	.	.
Cn1ncc([N+](=O)[O-])c1C(=O)Nc1ccc(-c2nc3ccccc3o2)cc1	1.8	-9.5	56.3*	18.7	-0.2	-7.6
Cc1cc(C=C2C(=O)c3ccccc3C2=O)c(C)n1-c1ccccc1	8.7	-8.3	-56.7	?	0.0	-3.4
COc1cc2sc3ccc(C#CC4(O)CCCCC4)cc3c(=O)c2cc1OC	.	15.6	-58.5	-58.7*	.	.
COc1ccc(/C(N)=N/OC(=O)/C=C/c2ccccc2)cc1	0.9	-9.8	53.8*	34.7	0.1	0.0
CCc1nc(SCC(=O)c2cccs2)c2oc3ccccc3c2n1	6.5	2.8	65.9*	12.4	-0.4	-3.6
O=S(=O)(Nc1cc2nc3ccccc3nc2n1Cc1ccccc1)c1ccc(Cl)cc1	6.7	-0.9	114.4*	78.3	0.8	-5.4
CC(=O)O[C@]1(C(C)=O)CC[C@H]2[C@@H]3C=CC4=CC(=O)C=C[C@]4(C)[C@H]3CC[C@@]21C	-0.5	12.9	109.4*	56.3	.	.
COc1cccc(N2CCN(S(=O)(=O)c3ccc(-c4coc(C)n4)cc3)CC2)c1	-1.3	2.2	73.0*	28.4	.	.
